Assay [1] can be described thus: capsule biogenesis inhibitors via T7 lysis, dose response, EV36 K1 hybrid, OD600, round 6 (AID 624055). Conditions: E. coli EV36 T7 phage lysis, OD600; at 50 µM (top of the series). The method, boiled down: (§1)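 Material: Escherichia coli EV36, a K1:K-12 hybrid strain | Input: Overnight culture at 1:100 dilution | Detection: Absorbance at 600 nm | Measure: Inhibition of phage lysis by OD600 | Compound: Two-fold serial compound dilution series, 1% DMSO final | Incubation: 1.5 h compound pre-exposure, 3 h post-infection | Probe or stimulus: T7 phage infection after compound pre-exposure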

The test system of assay [2] is E. coli EV36 T7 phage lysis, OD600. The description is as above. An outline of the steps:
as §1

“And” between values parts separate entries of the source, which are not always exact repeats. Identical values can stand only once. The source made the active and inactive calls.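 How the source made its calls: active means compounds specific to the target that block phage lysis by more than 30% when retested across doses; inactive means the rest, not confirmed on retesting.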

Regarding `O=C(Nc1cc(-c2ccc(OC(F)(F)F)cc2)sc1C(=O)O)c1cccc(F)c1`, the phage lysis inhibition in assay [1] is -12.3% (inactive).
Consider `CCOc1ccc(-c2cc(NC(=O)c3c(F)cccc3C(F)(F)F)c(C(=O)O)s2)cc1`, for which the IC50 (usually the concentration that inhibits the measured activity by half) in assay [2] was less than 6.25 µM.
As for `O=C(NCCc1ccncc1)c1ccc2ncsc2c1`, in assay [1], the phage lysis inhibition was 127% (inactive).
As for `O=C(O)c1sc(-c2ccc(OCC(F)(F)F)cc2)cc1NC(=O)c1c(F)cc(F)cc1F`, the IC50 in assay [2] is less than 6.25 µM.
For the compound `[N-]=[N+]=NCCOc1ccc(-c2cc(NC(=O)c3c(F)cccc3F)c(C(=O)O)s2)cc1`, the IC50 in assay [2] is less than 6.25 µM.
The same measure, in the same setting: the value for `CCOc1ccc(-c2cc(NC(=O)c3c(F)cc(F)cc3F)c(C(=O)O)s2)cc1` was less than 6.25 µM.
Still for that read-out and setting: under `CCCc1ccc(-c2cc(NC(=O)c3cc(Br)c(Br)o3)c(C(=O)O)s2)cc1` stands less than 6.25 µM; under `O=C(O)c1sc(-c2ccc(OCCCC(F)(F)F)cc2)cc1NC(=O)c1c(F)cccc1F`, less than 6.25 µM; under `O=C(O)c1sc(-c2ccc(OCCC(F)(F)F)cc2)cc1NC(=O)c1c(F)cccc1F`, less than 6.25 µM.
For the compound `CCCCOc1ccc(-c2cc(NC(=O)c3ccc(Br)o3)c(C(=O)O)s2)cc1`, the IC50 in assay [2] is less than 6.25 µM.
On the same count and under the same terms, under `O=C(O)c1sc(-c2ccc(OCCC(F)(F)F)cc2)cc1NC(=O)c1c(F)cc(F)cc1F` stands less than 6.25 µM.
The same measure, in the same setting: the value for `CCCc1ccc(-c2cc(NC(=O)c3ccc(Br)o3)c(C(=O)O)s2)cc1` was less than 6.25 µM; that for `O=C(O)c1sc(-c2ccc(OC(F)(F)F)cc2)cc1NC(=O)c1c(F)cccc1F` was less than 6.25 µM.
Turning to `CCCCOc1ccc(-c2cc(NC(=O)c3c(F)cc(F)cc3F)c(C(=O)O)s2)cc1`, in assay [2], the IC50 was less than 6.25 µM.
On to `O=C(Nc1cc(-c2ccc(OC(F)(F)F)cc2)sc1C(=O)O)c1cc2ccccc2o1`, for which the phage lysis inhibition in assay [1] is -11.1% (inactive).
For `CCCc1ccc(-c2cc(NC(=O)c3c(F)cccc3F)c(C(=O)O)s2)cc1`, in assay [2], the IC50 was less than 6.25 µM.
Same read-out and setting: the value for `COc1ccc2nc(NC(=O)c3ccc(Br)s3)sc2c1` was less than 0.21 µM.
Still for that read-out and setting: the value for `O=C(O)c1sc(-c2ccc(OCC(F)(F)F)cc2)cc1NC(=O)c1c(F)cccc1F` was less than 6.25 µM.
`CC(C)(C)c1ccc(-c2cc(NC(=O)c3ccc(Br)s3)c(C(=O)O)s2)cc1`: the phage lysis inhibition in assay [1] is -10.5% (inactive).
With `O=C(Nc1cc(-c2ccc(OCCCC(F)(F)F)cc2)sc1C(=O)O)c1ccc(Br)o1`, in assay [2], the IC50 was less than 6.25 µM.
Consider `COc1cc2sc(NC(=O)c3ccc(Br)s3)nc2cc1F`, for which, in assay [1], the phage lysis inhibition was -13% (inactive).
On to `CCCCOc1ccc(-c2cc(NC(=O)c3c(F)cccc3F)c(C(=O)O)s2)cc1`, for which, in assay [2], the IC50 was less than 6.25 µM.
For the compound `O=C(NCc1ccncc1)c1ccc2ncsc2c1`, the phage lysis inhibition in assay [1] was 128% (inactive).
Same read-out and setting: the value for `O=C(Nc1cc(-c2ccc(OCCCC(F)(F)F)cc2)sc1C(=O)O)c1cc(Br)c(Br)o1` was -18.4% (inactive) and -21% (inactive); that for `O=C(NC1CCNCC1)c1ccc2ncsc2c1` was 135% (inactive).
On to `O=C(Nc1cc(-c2ccc(OC(F)(F)F)cc2)sc1C(=O)O)c1ccc(Br)o1`, for which the IC50 in assay [2] is less than 6.25 µM.
Regarding `CCOc1ccc(-c2cc(NC(=O)c3c(F)cccc3F)c(C(=O)O)s2)cc1`, the IC50 in assay [2] is less than 6.25 µM.
The same measure, in the same setting: the value for `O=C(Nc1cc(-c2ccc(OCC(F)(F)F)cc2)sc1C(=O)O)c1ccc(Br)o1` was less than 6.25 µM.
`O=C(Nc1ccncc1)c1ccc2ncsc2c1`: in assay [1], the phage lysis inhibition is 121% (inactive). Moreover, in assay [2], the IC50 is less than 6.25 µM.
As to `CCCCOc1ccc(-c2cc(NC(=O)c3cc(Br)c(Br)o3)c(C(=O)O)s2)cc1`, in assay [2], the IC50 was less than 6.25 µM.
The same measure, in the same setting: the value for `CCCOc1ccc(-c2cc(NC(=O)c3c(F)cc(F)cc3F)c(C(=O)O)s2)cc1` was less than 6.25 µM.
Same read-out and setting: the value for `CCCc1ccc(-c2cc(NC(=O)c3c(F)cc(F)cc3F)c(C(=O)O)s2)cc1` was less than 6.25 µM; that for `O=C(O)c1sc(-c2ccc(OCCCC(F)(F)F)cc2)cc1NC(=O)c1c(F)cc(F)cc1F` was less than 6.25 µM.
Still for that read-out and setting: the value for `O=C(Nc1cc(-c2ccc(OCCC(F)(F)F)cc2)sc1C(=O)O)c1ccc(Br)o1` was less than 6.25 µM.

Source of the values: PubChem BioAssay AID624055 (Southern Research Specialized Biocontainment Screening …, 2012).
